This is an account of results in ChEMBL document CHEMBL1782029, “Synthesis and biological evaluation of N-substituted benzo[c]phenanthrolines and benzo[c]phenanthrolinones as antiproliferative agents” (Eur J Med Chem, 2011).

In experiment [1] the target is T1, DNA topoisomerase 1 (Homo sapiens) (UniProt P11387).
T1 sequence (whole entry): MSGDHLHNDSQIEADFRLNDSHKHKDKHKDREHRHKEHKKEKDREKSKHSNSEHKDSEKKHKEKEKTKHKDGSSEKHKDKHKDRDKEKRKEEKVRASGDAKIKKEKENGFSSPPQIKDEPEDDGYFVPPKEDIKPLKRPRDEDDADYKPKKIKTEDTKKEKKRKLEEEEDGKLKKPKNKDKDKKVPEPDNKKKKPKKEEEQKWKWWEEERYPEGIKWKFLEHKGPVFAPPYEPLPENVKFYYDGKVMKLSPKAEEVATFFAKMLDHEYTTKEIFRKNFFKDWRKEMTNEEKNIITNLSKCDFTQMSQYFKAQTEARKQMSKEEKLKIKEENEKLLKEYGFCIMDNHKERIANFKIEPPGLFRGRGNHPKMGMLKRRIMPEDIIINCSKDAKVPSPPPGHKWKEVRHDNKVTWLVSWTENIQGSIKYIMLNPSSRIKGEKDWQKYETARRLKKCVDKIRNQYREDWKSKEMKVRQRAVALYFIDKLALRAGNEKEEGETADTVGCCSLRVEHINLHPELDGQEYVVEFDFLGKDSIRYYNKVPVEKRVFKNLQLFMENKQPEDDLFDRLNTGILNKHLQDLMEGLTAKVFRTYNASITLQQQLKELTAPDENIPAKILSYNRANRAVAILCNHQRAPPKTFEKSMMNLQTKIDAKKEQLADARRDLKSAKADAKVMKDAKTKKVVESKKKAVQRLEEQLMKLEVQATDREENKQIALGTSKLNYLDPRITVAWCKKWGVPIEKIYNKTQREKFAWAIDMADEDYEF
Put plainly: Inhibition of human recombinant topoisomerase 1 assessed as cleavage of 117-mer DNA fragment at 0.5 to 5 uM using ethidium bromide staining by agarose gel electrophoresis analysis.

The target of experiment [2] is DNA topoisomerase 2-alpha (Homo sapiens) (UniProt P11388). Description: Inhibition of human topoisomerase 2 assessed as formation of linear form of supercoiled pUC19 DNA at 50 uM after 45 mins using ethidium bromide staining by agarose gel analysis.
Experiment [3] shares this target. Put plainly: Inhibition of human topoisomerase 2 assessed as formation of nicked form of supercoiled pUC19 DNA at 50 uM after 45 mins using ethidium bromide staining by agarose gel analysis.
Experiment [4] addresses T1, DNA topoisomerase 1 (Homo sapiens). Put plainly: Inhibition of human recombinant topoisomerase 1-mediated relaxation of supercoiled pUC19 DNA assessed as formation of nicked DNA at 0.1 to 5 uM using ethidium bromide staining by agarose gel electrophoresis. Summed up: (§1)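 Supercoiled pUC19 plasmid (130 ng) was incubated with 4 units of human recombinant Top1 at 37 °C for 45 min in relaxation buffer (50 mM Tris pH 7.8, 50 mM KCl, 10 mM MgCl2, 1 mM DTT, 1 mM EDTA, 1 mM ATP) with increasing compound concentrations. Products were resolved on 1% agarose at room temperature, 2 h at 120 V, then stained with ethidium bromide and imaged under UV.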

Experiment [5] concerns Calf thymus DNA. Description: Binding affinity to calf thymus DNA at 20 uM by UV-vis spectrophotometry analysis. The following applies: Bos taurus. Type of experiment: nucleic-acid assay.
The subject of the next experiment is HT-29. Put plainly: Cytotoxicity against human HT-29 cells after 72 hrs by MTS assay. The following applies: HT-29, 72 h. Format: functional, cell-based. A general note: Tetrazolium assays rely on reduction of a dye to a coloured formazan, in cell work by metabolically active cells.
Experiment [6] deals with Calf thymus DNA. Description: Binding affinity to calf thymus DNA by circular dichroism analysis. The conditions noted are these: Bos taurus. Type of experiment: nucleic-acid assay. For orientation: CD spectra are sensitive to the conformation of chiral molecules.
Experiment [7] deals with T1, DNA topoisomerase 1 (Homo sapiens). Put plainly: Inhibition of camptothecin-induced poisoning effect of human topoisomerase 1 assessed as suppression of CPT-induced 117 bp DNA cleavage by SDS-PAGE analysis.
The target is the same in experiment [8]. Put plainly: Inhibition of human recombinant topoisomerase 1-mediated relaxation of supercoiled pUC19 DNA assessed as formation of nicked DNA at 1 to 50 uM using ethidium bromide staining by agarose gel electrophoresis. Summed up: as §1
In a further experiment the test system is Nucleic Acid. Description: Binding affinity to 265 bp of 3'-end-radio-labelled DNA fragment at 0.5 to 5 uM treated 15 mins before Dnase 1-mediated digestion by footprinting assay. Format: nucleic-acid assay. Summed up: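 DNase I footprinting. It was equilibrated with compound for 15 min at 37 °C, then digested 3 min with DNase I (0.01 unit/ml) in 20 mM NaCl, 2 mM MgCl2, 2 mM MnCl2, pH 7.3. Samples were lyophilised, denatured at 90 °C and run on an 8% denaturing polyacrylamide gel.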

Experiment [9] addresses T1, DNA topoisomerase 1 (Homo sapiens). Put plainly: Inhibition of human recombinant topoisomerase 1 assessed as cleavage of 117-mer DNA fragment at 20 to 50 uM using ethidium bromide staining by agarose gel electrophoresis analysis.
The target is the same in experiment [10]. Description: Inhibition of human recombinant topoisomerase 1-mediated relaxation of supercoiled pUC19 DNA assessed as formation of nicked DNA at 0.2 to 10 uM using ethidium bromide staining by agarose gel electrophoresis. The method in brief:
as §1

Broadly, the pIC50 is the negative decadic logarithm of the IC50, by convention in mol/L. Higher therefore signals a small IC50.

pIC50: −log10 of the molar value. Calls of active or inactive are those of the source. The rule behind the calls is not given here.

Chain of DNA topoisomerase 2-alpha (Homo sapiens) (P11388 whole entry): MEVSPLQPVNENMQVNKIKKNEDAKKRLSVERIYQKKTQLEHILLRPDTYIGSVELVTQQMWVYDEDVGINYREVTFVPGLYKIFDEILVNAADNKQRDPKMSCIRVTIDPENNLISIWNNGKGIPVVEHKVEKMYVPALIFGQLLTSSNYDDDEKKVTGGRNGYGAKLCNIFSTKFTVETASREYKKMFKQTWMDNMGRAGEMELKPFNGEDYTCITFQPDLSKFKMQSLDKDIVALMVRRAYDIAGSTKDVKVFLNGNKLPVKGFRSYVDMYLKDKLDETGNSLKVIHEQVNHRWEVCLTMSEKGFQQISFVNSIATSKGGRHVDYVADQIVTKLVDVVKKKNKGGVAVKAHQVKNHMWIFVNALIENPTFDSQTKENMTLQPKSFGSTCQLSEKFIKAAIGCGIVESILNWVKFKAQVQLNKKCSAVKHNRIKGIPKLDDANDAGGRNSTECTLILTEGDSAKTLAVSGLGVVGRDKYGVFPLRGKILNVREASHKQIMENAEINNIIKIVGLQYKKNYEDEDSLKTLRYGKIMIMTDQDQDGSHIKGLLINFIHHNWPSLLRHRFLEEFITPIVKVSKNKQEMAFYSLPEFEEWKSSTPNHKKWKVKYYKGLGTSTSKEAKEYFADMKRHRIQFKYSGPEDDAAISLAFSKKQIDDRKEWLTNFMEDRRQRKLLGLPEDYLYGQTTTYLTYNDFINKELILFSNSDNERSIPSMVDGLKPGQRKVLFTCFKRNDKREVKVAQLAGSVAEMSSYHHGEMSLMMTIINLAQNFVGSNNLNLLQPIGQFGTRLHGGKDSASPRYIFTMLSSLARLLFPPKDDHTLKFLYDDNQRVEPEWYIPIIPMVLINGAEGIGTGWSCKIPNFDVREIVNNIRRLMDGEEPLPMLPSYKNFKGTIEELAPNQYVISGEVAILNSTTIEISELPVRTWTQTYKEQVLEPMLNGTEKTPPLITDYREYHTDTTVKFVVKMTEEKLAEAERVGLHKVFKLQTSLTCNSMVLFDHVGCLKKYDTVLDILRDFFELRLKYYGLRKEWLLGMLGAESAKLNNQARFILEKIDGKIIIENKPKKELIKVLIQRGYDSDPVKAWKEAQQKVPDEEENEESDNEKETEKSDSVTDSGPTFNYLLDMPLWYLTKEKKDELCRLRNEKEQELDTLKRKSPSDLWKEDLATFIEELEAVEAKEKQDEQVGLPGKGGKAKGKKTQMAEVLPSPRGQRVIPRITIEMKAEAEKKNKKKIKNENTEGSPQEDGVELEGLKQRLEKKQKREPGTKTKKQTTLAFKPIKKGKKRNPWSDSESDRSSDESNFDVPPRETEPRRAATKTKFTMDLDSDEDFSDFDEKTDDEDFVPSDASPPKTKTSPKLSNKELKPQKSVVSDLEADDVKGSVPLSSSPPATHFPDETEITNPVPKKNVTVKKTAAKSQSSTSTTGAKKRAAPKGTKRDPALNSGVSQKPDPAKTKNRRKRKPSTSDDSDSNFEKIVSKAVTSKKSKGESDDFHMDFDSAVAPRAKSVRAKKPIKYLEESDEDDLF

As to `COc1cc2c[n+](C)c3c4cc5c(cc4ccc3c2cc1OC)OCO5` [NITIDINE CHLORIDE], the inhibition result in experiment [1], in experiment [2] and in [3] was “inactive” in each case. For the same compound, in experiment [4], the “Top1 relaxation inhibition (qualitative call)” value was “Active”. The outcome in the experiment with Calf thymus DNA [5] and in the experiment on Calf thymus DNA [6] was Active. In addition, the negative logarithm of the IC50 (pIC50) with HT-29 is 5.56.
For the compound `COc1cc2c(=O)n(CCN(C)C)c3c4cccnc4ccc3c2cc1OC`, the inhibition entry in [1] was “inactive”. Further, in experiment [7], the inhibition entry was “Dose-dependent effect”. Besides, in experiment [8], the “Topoisomerase 1 inhibition (active/inactive)” value is “Active”. The outcome in the experiment on Calf thymus DNA [5] and with Calf thymus DNA [6] was Active. This compound showed a pIC50 in the experiment on HT-29 of 5.78.
As to `CN(C)CCCNc1nc2c3cccnc3ccc2c2cc3c(cc12)OCO3`, the inhibition entry in experiment [1] is “inactive”. Moreover, the inhibition result in experiment [7] was “Dose-dependent effect”. For the same compound, the “Topoisomerase 1 inhibition (active/inactive)” value in [8] was “Active”. The outcome in the experiment on Calf thymus DNA [5] and in the experiment with Calf thymus DNA [6] was Active. Also, in the experiment with Nucleic Acid, the inhibition result is “Active”. In the experiment with HT-29, this compound gave a pIC50 of 5.76.
Consider `CCN(CC)CCCNc1nc2c3cccnc3ccc2c2cc3c(cc12)OCO3`, for which the inhibition entry in [7] is “Dose-dependent effect”. The inhibition result in experiment [2], in experiment [3] and in [9] was “inactive” in each case. The result with Calf thymus DNA [5] and in the experiment on Calf thymus DNA [6] was Active. The inhibition result in experiment [10] is “Active”. In the experiment on HT-29, this compound had a pIC50 of 5.74.
For the compound `CCN(CC)CCn1c(=O)c2cc(OC)c(OC)cc2c2ccc3ncccc3c21`, the inhibition entry in experiment [1] is “inactive”. The inhibition result in experiment [7] is “Dose-dependent effect”. In addition, in [8], the “Topoisomerase 1 inhibition (active/inactive)” value was “Active”. Besides, the outcome with Calf thymus DNA [5] and in the experiment on Calf thymus DNA [6] was Active. The compound also showed a negative logarithm of the IC50 (pIC50) with HT-29 of 5.58.
As for `COc1cc2c(=O)n(CCN(C)C)c3c4ccncc4ccc3c2cc1OC`, in experiment [1], the inhibition result was “inactive”. The inhibition result in experiment [7] is “Dose-dependent effect”. The “Topoisomerase 1 inhibition (active/inactive)” value in experiment [8] was “Active”. Also, the result in the experiment on Calf thymus DNA [5] and in the experiment on Calf thymus DNA [6] was Active. Further, the negative logarithm of the IC50 (pIC50) in the experiment on HT-29 is 5.85.
Regarding `COc1cc2c(=O)n(CCCN(C)C)c3c4ccncc4ccc3c2cc1OC`, in experiment [1], the inhibition result is “inactive”. The inhibition entry in [7] was “Dose-dependent effect”. The “Topoisomerase 1 inhibition (active/inactive)” value in experiment [8] is “Active”. The outcome with Calf thymus DNA [5] and in the experiment on Calf thymus DNA [6] was Active. The pIC50 in the experiment with HT-29 is 5.21.
In the case of `CCN(CC)CCn1c(=O)c2cc(OC)c(OC)cc2c2ccc3cnccc3c21`, the inhibition entry in experiment [1] is “inactive”. Moreover, the inhibition entry in experiment [7] is “Dose-dependent effect”. The “Topoisomerase 1 inhibition (active/inactive)” value in experiment [8] was “Active”. Also, the outcome in the experiment on Calf thymus DNA [5] and in the experiment with Calf thymus DNA [6] was Active. Also, the negative logarithm of the IC50 (pIC50) in the experiment on HT-29 is 5.74.
With `COc1cc2c(=O)n(CCCN(C)C)c3c4cccnc4ccc3c2cc1OC`, the inhibition entry in experiment [7] is “Dose-dependent effect”. For the same compound, the “Topoisomerase 1 inhibition (active/inactive)” value in experiment [8] is “Active”. Besides, the result in the experiment on Calf thymus DNA [5] and in the experiment with Calf thymus DNA [6] was Active. This compound also gave a negative-log IC50 (pIC50) with HT-29 of 5.30.
